Experimental data from article PMC2651159 (Bioorganic & medicinal chemistry letters, 2008).

Columns and labels:
ChTS-DHFR [1] = biological target: T1, ChTS-DHFR (Cryptosporidium hominis, UniProt A0A0S4TER9); assay: Steady-state spectroscopic enzyme inhibition assay; type: biochemical; details: for Potency against ChTS-DHFR relative to FMN (in words): among the 50 compounds tested
DHFR of ChTS-DHFR [2] = assay: DHFR single-enzyme turnover; type: biochemical, Cryptosporidium hominis; details: enzyme in five-fold excess of H2F
ChTS-DHFR R190G mutant = assay: Inhibition of mutant ChTS-DHFR R190G; type: biochemical, Cryptosporidium hominis; details: preliminary analysis
TS reaction of ChTS-DHFR = assay: Inhibition of the TS reaction alone; type: biochemical, Cryptosporidium hominis; details: 300 μM FMN
T. gondii TS-DHFR = biological target: T2, T. gondii TS-DHFR (Toxoplasma gondii, UniProt Q07422); assay: Enzyme inhibition assay, T. gondii TS-DHFR; type: biochemical
T2 sequence (Q07422 1-610): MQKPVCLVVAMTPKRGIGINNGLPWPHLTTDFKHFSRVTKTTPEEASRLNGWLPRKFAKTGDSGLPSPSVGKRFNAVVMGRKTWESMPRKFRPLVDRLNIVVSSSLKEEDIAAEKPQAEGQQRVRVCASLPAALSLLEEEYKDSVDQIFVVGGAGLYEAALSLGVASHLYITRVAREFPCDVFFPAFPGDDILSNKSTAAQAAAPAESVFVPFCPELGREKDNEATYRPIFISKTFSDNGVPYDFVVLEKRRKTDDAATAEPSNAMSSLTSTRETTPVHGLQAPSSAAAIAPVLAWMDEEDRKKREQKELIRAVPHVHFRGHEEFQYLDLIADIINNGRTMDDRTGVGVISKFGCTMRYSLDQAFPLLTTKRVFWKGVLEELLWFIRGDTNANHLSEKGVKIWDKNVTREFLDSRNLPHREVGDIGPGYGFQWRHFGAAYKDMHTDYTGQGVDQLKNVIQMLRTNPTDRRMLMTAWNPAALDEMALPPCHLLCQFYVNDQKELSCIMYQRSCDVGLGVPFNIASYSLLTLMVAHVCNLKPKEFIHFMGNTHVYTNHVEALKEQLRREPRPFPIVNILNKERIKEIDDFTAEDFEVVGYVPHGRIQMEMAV
Outline: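 IC50 determined for the test compound against T. gondii TS-DHFR. Enzyme and ligand concentrations were the same as in parallel runs on C. hominis TS-DHFR, human DHFR and human TS. Values are averages of at least three independent experiments.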

ChTS-DHFR [3] = biological target: T1, ChTS-DHFR; assay: Pre-steady-state burst amplitude dose response; type: binding; details: substrate in slight excess over enzyme
Outline: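 Pre-steady-state kinetics of the DHFR step were observed on the millisecond time scale, with H2F substrate in slight excess over ChTS-DHFR. Burst amplitude was recorded across a dose series of test compound. Amplitude versus concentration was fit to a hyperbolic curve to derive a dissociation constant (Kd).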

DHFR of ChTS-DHFR [4] = assay: Steady-state competition assay; type: biochemical, Cryptosporidium hominis
[5] = test system: Cryptosporidium parasite growth; details: cited from earlier work

Structure (SMILES): CC(=O)N[C@@H]1[C@@H](O)[C@H](O[C@@H]2O[C@H](CO)[C@@H](O)[C@H](O)[C@H]2NC(C)=O)[C@@H](CO)O[C@H]1O [Chitodextrin]
- IC50 (ChTS-DHFR [1]): > 500 µM

Structure (SMILES): C[C@H]1O[C@@H](O[C@H]2[C@@H](O)C[C@H](O[C@H]3[C@@H](O)C[C@H](O[C@H]4CC[C@@]5(C)[C@H](CC[C@@H]6[C@@H]5C[C@@H](O)[C@]5(C)[C@@H](C7=CC(=O)OC7)CC[C@]65O)C4)O[C@@H]3C)O[C@@H]2C)C[C@H](O)[C@@H]1O [Digoxin, reference compound]
- IC50 (ChTS-DHFR [1]): > 500 µM

Structure (SMILES): Cc1cc2nc3c(=O)[nH]c(=O)nc-3n(C[C@H](O)[C@H](O)[C@H](O)COP(=O)(O)O)c2cc1C [FMN, Flavin mononucleotide]
- Effect on rate of chemistry, DHFR single turnover (DHFR of ChTS-DHFR [2]; 500 μM FMN): no decrease
- Effect on amplitude of the single-turnover plot (DHFR of ChTS-DHFR [2]): dose-dependent decrease
- Inhibitory effect on R190G mutant less than that against WT ChTS-DHFR (ChTS-DHFR R190G mutant): approximately 20%
- Inhibition of the TS reaction alone (TS reaction of ChTS-DHFR): little inhibition
- Inhibition of TS-DHFR from Toxoplasma gondii (in words) (T. gondii TS-DHFR): did not inhibit
- Effect on DHFR burst amplitude (ChTS-DHFR [3]): dose-dependent decrease
- Mode of inhibition with respect to H2folate (DHFR of ChTS-DHFR [4]; 200 μM FMN): noncompetitive (mixed)
- Mode of inhibition with respect to NADPH (DHFR of ChTS-DHFR [4]; 200 μM FMN): uncompetitive
- Vmax, H2F varied (DHFR of ChTS-DHFR [4]; in the presence of 200 μM FMN (no inhibitor: 2.35 ± 0.04)): 1.8 ± 0.1 µmol/min
- Vmax, NADPH varied (DHFR of ChTS-DHFR [4]; in the presence of 200 μM FMN (no inhibitor: 2.37 ± 0.03)): 1.77 ± 0.01 µmol/min
- Change in IC50 on varying enzyme concentration (ChTS-DHFR [1]; enzyme concentration varied from 80 to 250 nM): no resulting change

Structure (SMILES): CC(=O)N1CCN(c2ccc(OCC3COC(Cn4ccnc4)(c4ccc(Cl)cc4Cl)O3)cc2)CC1 (stereo not drawn) [Ketoconazole, reference compound]
- IC50 (ChTS-DHFR [1]): > 500 µM

Structure (SMILES): COc1cccc2c1C(=O)C1=C(C2=O)C(O)C2=C(C1O)[C@@H](C[C@@H]1C[C@H](N)[C@@H](O)[C@H](C)O1)C[C@@](O)(/C(C)=N/NC(=O)c1ccccc1)C2 (stereo partly drawn) [Rubidazone]
- IC50 (ChTS-DHFR [1]): > 500 µM

Structure (SMILES): COC1=C(N)C(=O)c2nc(-c3nc(C(=O)O)c(C)c(-c4ccc(OC)c(OC)c4O)c3N)ccc2C1=O [Streptonigrin]
- Potency against ChTS-DHFR relative to FMN (in words) (ChTS-DHFR [1]): comparable potency

Structure (SMILES): CC(=O)Oc1ccccc1C(=O)Nc1ncc([N+](=O)[O-])s1 [nitazoxanide]
- Concentration range inhibiting parasite growth [5]: 1 to 40 µM

Structure (SMILES): Cc1cc2nc3c(=O)[nH]c(=O)nc-3n(C[C@H](O)[C@H](O)[C@H](O)CO)c2cc1C [riboflavin]
- Potency against ChTS-DHFR relative to FMN (in words) (ChTS-DHFR [1]): comparable potency
